STAT1 inh: STAT1 signaling inhibitors, primary screen, cell-based, HTS, luciferase reporter. NIH 3T3 STAT1-luciferase reporter, IFN-gamma, luminescence. 200,000 tested, 0.35% active. inhibition, % at 5.5 µM. AID 920, 2007;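 active = inhibition above a set limit, the mean inhibition across all tested compounds plus 3 SD, cut at about 34% in these data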
STAT1 act-1: STAT1 signaling activators, primary screen, cell-based, HTS, luciferase reporter. NIH 3T3 STAT1-luciferase reporter, IFN-gamma, luminescence; 100% = IFN-gamma alone, no compound. activation (% of control), % at 5.5 µM. 200,000 tested, 2.6% active;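 active = activation above the screen-wide mean activation plus 3 SD, cut at about 130% in these data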
STAT3 blocker: IL-6 driven STAT3 reporter inhibitors, primary screen, U3A cells, luciferase, luminescence, MLSCN library | 190,000 tested, 0.89% active | IL-6 STAT3-luciferase reporter; host cell line lacks STAT1 | inhibition, % at 5.5 µM | AID 862, 2007;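 active = inhibition above the mean inhibition across all screened compounds plus 3 SD, cut at about 44% in these data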
APP 5'UTR act: activators of APP 5'UTR luciferase reporter, primary screen, SH-SY5Y cells. SH-SY5Y APP 5'UTR luciferase reporter, luminescence; zero percent = DMSO vehicle wells. 190,000 tested, 1% active. AID 1276, 2008. activation, % at 2 µM;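 active = activation above a set limit, based on mean plus 3 SD of controls, cut at about 140% in these data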
STAT3 act-1: IL-6 driven STAT3 reporter potentiators, primary screen, U3A cells, luciferase, luminescence, MLSCN library | IL-6 STAT3-luciferase reporter; 100% = signal with IL-6 EC80 alone | activation (% of control), % at 5.6 µM | 190,000 tested, 0.91% active | AID 871, 2007;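 active = activation above the screen-wide mean of compound activation plus 3 SD, cut at about 130% in these data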
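Test system: Human STAT1-deficient U3A cells with stable STAT3-luciferase reporter | Also added: Interleukin-6, 33 ng/mL | Timing: Compound pre-incubation 1 h before IL-6, then 6 h stimulation at 37 °C | Technique: Luciferase reporter luminescence | Read-out: Percent of IL-6-only median luminescence | Benchmarks: IL-6-only wells as 100% reference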
NF-kB neuron act: activators of NF-kB expression in neurons, primary screen, cell-based, HTS | fold change at 12.5 µM | 190,000 tested, 1.6% active | AID 1239, 2008 | human neuronal cells, NF-kB reporter expression; hits give high values; in the data active = fold change above about 3.3
STAT3 act-2: STAT3 reporter potentiators, retest of hits, confirmation, U3A cells, luciferase, luminescence; shares compounds with STAT3 act-1; IL-6 potentiation; U3A cells lack STAT1; 100 means same as IL-6 alone; potentiation (% of control), % at 5.7 µM; 1,200 tested, 64% active;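 active = percent activation of the STAT3 luciferase reporter above a set limit taken from the earlier primary screen, cut at about 130% in these data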
NFkB act 2: NF-kB reporter activators in human cells, counter-screen for STAT3 activator project; 1,200 tested, 11% active; activation (% of control), % at 5.7 µM; NF-kappaB reporter activation; shares compounds with STAT3 act-1; AID 1309, 2008; in the data active = activation above about 120%;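 also: reporter induced by TNF-alpha stimulation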
STAT1 act-2: STAT1 reporter activators, IFN-gamma induced, counter-screen for STAT3 activator project, cell-based, NIH 3T3, luciferase luminescence. 1,200 tested, 13% active. shares compounds with STAT3 act-1. NIH 3T3 STAT1-luciferase reporter. activation (% of control), % at 5.7 µM;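 active = activation above the solvent-only control well mean plus 3 SD, set per screening run, cut at about 120% in these data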
A number is an active result. Only some compounds are listed: those with a hit (about 5.1% of all), similar ones and a draw of the others.

How did CN1CCN(CCCNC(=O)c2cc3c(-c4ccc(Cl)cc4)nn(C)c3s2)CC1 do in these assays?
STAT1 inh: inactive; STAT1 act-1: inactive; STAT3 blocker: inactive; APP 5'UTR act: inactive; STAT3 act-1: 173.4; NF-kB neuron act: inactive; STAT3 act-2: 149.4; NFkB act 2: inactive; STAT1 act-2: inactive

What do the screens show for `Cc1ccc(-c2nnc(Oc3ccc(NC(=O)c4ccccc4)cc3)c3ccccc23)cc1`?
STAT1 inh: inactive; STAT1 act-1: inactive; STAT3 blocker: inactive; APP 5'UTR act: inactive; STAT3 act-1: inactive; NF-kB neuron act: inactive

What do the screens show for `O=C(Cc1c[nH]c2ccccc12)Nc1nc2ccccc2[nH]1`?
STAT1 inh: inactive; STAT1 act-1: inactive; STAT3 blocker: inactive; APP 5'UTR act: inactive; STAT3 act-1: 146; NF-kB neuron act: inactive; STAT3 act-2: 154; NFkB act 2: inactive; STAT1 act-2: inactive

What do the screens show for `O=c1[nH]ncc(NCc2ccc(Cl)cc2)c1Cl`?
STAT1 inh: inactive; STAT1 act-1: inactive; STAT3 blocker: inactive; APP 5'UTR act: inactive; STAT3 act-1: inactive; NF-kB neuron act: inactive

Results for CC1CC(C)(C)NC(=S)N1CCCC(=O)NCCc1ccc(Cl)cc1 (stereo unspecified) ?
STAT1 inh: inactive; STAT1 act-1: inactive; STAT3 blocker: inactive; APP 5'UTR act: inactive; STAT3 act-1: inactive; NF-kB neuron act: inactive

Results for c1ccc(-n2cnnc2SCc2nc3ccccc3s2)cc1 ?
STAT1 inh: inactive; STAT1 act-1: inactive; STAT3 blocker: inactive; APP 5'UTR act: inactive; STAT3 act-1: 140; NF-kB neuron act: inactive; STAT3 act-2: 152; NFkB act 2: 122; STAT1 act-2: 132

Results for CCCc1cc(=O)n2[nH]c(C)nc2n1 ?
STAT1 inh: inactive; STAT1 act-1: inactive; STAT3 blocker: inactive; APP 5'UTR act: inactive; STAT3 act-1: 153; NF-kB neuron act: inactive; STAT3 act-2: inactive; NFkB act 2: inactive; STAT1 act-2: inactive

Results for Cc1c(C(=O)N2CCC(C)CC2)sc2ncnc(N(C)c3ccccc3)c12 ?
STAT1 inh: inactive; STAT1 act-1: inactive; STAT3 blocker: inactive; APP 5'UTR act: inactive; STAT3 act-1: inactive; NF-kB neuron act: inactive

How did CCCc1c2ccccc2nc2ccccc12 do in these assays?
STAT1 inh: inactive; STAT1 act-1: inactive; STAT3 blocker: inactive; APP 5'UTR act: inactive; STAT3 act-1: inactive; NF-kB neuron act: inactive

What do the screens show for `O=C(Nc1ccccc1N1CCN(C(=O)c2ccc(Cl)cc2)CC1)c1cc2ccccc2o1`?
STAT1 inh: inactive; STAT1 act-1: inactive; STAT3 blocker: inactive; APP 5'UTR act: inactive; STAT3 act-1: 146.6; NF-kB neuron act: inactive; STAT3 act-2: inactive; NFkB act 2: inactive; STAT1 act-2: inactive

Results for CCOc1ccc(C(=O)NCC(=O)Nc2ccc(N3CCOCC3)cc2)cc1OCC ?
STAT1 inh: inactive; STAT1 act-1: inactive; STAT3 blocker: inactive; APP 5'UTR act: inactive; STAT3 act-1: inactive; NF-kB neuron act: inactive

What do the screens show for `O=C(OCC(=O)c1ccccc1Cl)c1cnccn1`?
STAT1 inh: inactive; STAT1 act-1: inactive; STAT3 blocker: inactive; APP 5'UTR act: inactive; STAT3 act-1: inactive; NF-kB neuron act: inactive

How did CC(C)(C)NC(=O)NC(=O)CN1CCN(C(c2ccccc2)c2ccccc2)CC1 do in these assays?
STAT1 inh: inactive; STAT1 act-1: inactive; STAT3 blocker: inactive; APP 5'UTR act: inactive; STAT3 act-1: inactive; NF-kB neuron act: inactive

How did COC(=O)c1ccccc1S(=O)(=O)Nc1ccc2cn[nH]c2c1 do in these assays?
STAT1 inh: inactive; STAT1 act-1: inactive; STAT3 blocker: inactive; APP 5'UTR act: inactive; STAT3 act-1: 143; NF-kB neuron act: inactive; STAT3 act-2: inactive; NFkB act 2: inactive; STAT1 act-2: inactive

Results for CCCCNC(=O)COC(=O)c1c2c(nc3ccccc13)/C(=C/c1cccs1)CC2 ?
STAT1 inh: inactive; STAT1 act-1: inactive; STAT3 blocker: inactive; APP 5'UTR act: inactive; STAT3 act-1: inactive; NF-kB neuron act: inactive

How did CC1CC(C)CN(C(=O)CSC2=Nc3ccccc3C3=NC(Cc4c[nH]c5ccccc45)C(=O)N23)C1 (stereo unspecified) do in these assays?
STAT1 inh: inactive; STAT1 act-1: inactive; STAT3 blocker: inactive; APP 5'UTR act: inactive; STAT3 act-1: 140; NF-kB neuron act: inactive; STAT3 act-2: inactive; NFkB act 2: inactive; STAT1 act-2: inactive

Results for CCOC(=O)C1CCC(CN(Cc2ccccc2)S(=O)(=O)c2ccc([N+](=O)[O-])cc2)CC1 (stereo unspecified) ?
STAT1 inh: inactive; STAT1 act-1: inactive; STAT3 blocker: inactive; APP 5'UTR act: inactive; STAT3 act-1: inactive; NF-kB neuron act: inactive

How did CC(=O)Oc1ccc(C(=O)NCCc2ccccc2)cc1 do in these assays?
STAT1 inh: inactive; STAT1 act-1: inactive; STAT3 blocker: inactive; APP 5'UTR act: inactive; STAT3 act-1: inactive; NF-kB neuron act: inactive

What do the screens show for `Cc1cc(C)cc(NC(=S)Nc2ccccn2)c1`?
STAT1 inh: inactive; STAT1 act-1: inactive; STAT3 blocker: inactive; APP 5'UTR act: inactive; STAT3 act-1: inactive; NF-kB neuron act: inactive

How did COC(=O)c1sc(S(=O)(=O)Nc2ccc(C)cc2)c(C(=O)OC)c1C do in these assays?
STAT1 inh: inactive; STAT1 act-1: inactive; STAT3 blocker: inactive; APP 5'UTR act: inactive; STAT3 act-1: inactive; NF-kB neuron act: inactive

What do the screens show for `CCCc1nnc(N2C(=O)c3cccc4cccc(c34)C2=O)s1`?
STAT1 inh: inactive; STAT1 act-1: inactive; STAT3 blocker: inactive; APP 5'UTR act: inactive; STAT3 act-1: 160; NF-kB neuron act: inactive; STAT3 act-2: 146; NFkB act 2: inactive; STAT1 act-2: inactive

How did O=C(Cn1cc([N+](=O)[O-])nc1[N+](=O)[O-])N1CCN(c2ccccc2)CC1 do in these assays?
STAT1 inh: inactive; STAT1 act-1: inactive; STAT3 blocker: inactive; APP 5'UTR act: inactive; STAT3 act-1: inactive; NF-kB neuron act: inactive

High-throughput results deposited in PubChem by several laboratories.
